In ChEMBL document CHEMBL3112469, “Substituted 2-phenylimidazopyridines: a new class of drug leads for human African trypanosomiasis” (J Med Chem, 2014):
pEC50: −log10 of the molar value.

What was measured:
[1] = tested on: Trypanosoma brucei brucei; assay: Antiparasitic activity against Trypanosoma brucei brucei BF427 assessed as growth inhibition by Alamar Blue assay; type: functional, organism-based
Procedure, shortened: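 Bloodstream-form T. brucei brucei BF427 grown with serial compound dilutions, each tested in triplicate. Growth quantified with AlamarBlue. Pentamidine isothionate included in every assay as positive control.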

[2] = Cytotoxicity against human CRL8155 cells after 48 hrs by Alamar Blue assay; type: cell-based; details: crl8155, 48 h
L6 = assay: Cytotoxicity against rat L6 cells after 48 hrs by Alamar Blue assay; type: cell-based; details: l6, 48 h
HepG2 = assay: Cytotoxicity against human HepG2 cells after 48 hrs by Alamar Blue assay; type: cell-based; details: hepg2, 48 h

Row | pEC50 [1] | Structure (SMILES) | CC50 [2] [µM] | CC50 (L6) [µM] | CC50 (HepG2) [µM]
1 | < 5.00 | O=C(Nc1ccc(F)c(-c2nc3ncccc3o2)c1)C1CCCO1 (centres undefined) |  |  | 
2 | < 4.70 | O=C(Nc1ccc(Cl)c(C(=O)N2CCOCC2)c1)c1ccco1 |  |  | 
3 | < 4.70 | O=C(Nc1ccc(Cl)c(-c2nc3ccccc3o2)c1)C1CCCCC1 |  |  | 
4 | 7.70 | Cc1cc(-c2cnc3[nH]c(-c4cc(NC(=O)N5CCCC5)ccc4F)nc3c2)ccc1F | > 50 |  | 
5 | 8.76 | N=C(N)c1ccc(OCCCCCOc2ccc(C(=N)N)cc2)cc1 [PENTAMIDINE] |  |  | 
6 | < 4.70 | O=C(Nc1ccc(-c2ccncc2)c(-c2nc3ncccc3o2)c1)c1ccco1 |  |  | 
7 | 7.30 | O=C(Nc1ccc(F)c(-c2nc3ncc(-c4cccc(Cl)c4)cc3o2)c1)c1ccco1 |  | > 50 | 
8 | 5.21 | CS(=O)(=O)Nc1ccc(Cl)c(-c2nc3ncccc3o2)c1 |  | > 50 | 
9 | 6.92 | O=C(Nc1ccc(F)c(-c2nc3ncccc3o2)c1)c1ccco1 |  | > 50 | 
10 | 8.70 | Cc1cccc(-c2cnc3[nH]c(-c4cc(NC(=O)N5CCCC5)ccc4F)nc3c2)c1 | 5 |  | 10
11 | 5.15 | O=C(Nc1ccc(F)c(C(=O)Nc2ccc(Cl)cn2)c1)c1ccco1 |  |  | 
12 | < 4.70 | CC(=O)Nc1ccc(F)c(-c2nc3ncccc3o2)c1 |  | > 50 | 
13 | 6.70 | O=C(Nc1ccc(F)c(-c2nc3cc(F)cnc3[nH]2)c1)c1ccco1 |  |  | 
14 | < 4.70 | O=C(Nc1ccc(Cl)c(-c2nc3ccccc3o2)c1)c1ccccc1F |  |  | 
15 | 8.40 | O=C(Nc1ccc(F)c(-c2nc3cc(-c4ccoc4)cnc3[nH]2)c1)N1CCCC1 | 25 |  | > 50
16 | 8.30 | O=C(Nc1ccc(F)c(-c2nc3cc(-c4cccnc4)cnc3[nH]2)c1)N1CCCC1 | 14 |  | > 50
17 | 4.92 | O=C(Nc1ccccc1)Nc1ccc(Cl)c(-c2nc3ncccc3o2)c1 |  | > 50 | 
18 | < 4.70 | CN1CCN(C(=O)c2cc(NC(=O)c3ccco3)ccc2Cl)CC1 |  |  | 
19 | 8.00 | COc1cccc(-c2cnc3[nH]c(-c4cc(NC(=O)N5CCCC5)ccc4F)nc3c2)c1 | 3.6 |  | 35
20 | 8.00 | O=C(Nc1ccc(F)c(-c2nc3cc(-c4ccc(Cl)nc4)cnc3[nH]2)c1)N1CCCC1 | 3.8 |  | > 50
21 | < 5.00 | CN(C(=O)c1ccco1)c1ccc(F)c(-c2nc3ncccc3o2)c1 |  | > 50 | 

Row | pEC50 [1] | Structure (SMILES) | CC50 [2] [µM] | CC50 (L6) [µM] | CC50 (HepG2) [µM]
22 | 7.15 | O=C(Nc1ccc(F)c(-c2nc3cc(Cl)cnc3[nH]2)c1)c1ccco1 | 1.7 | > 50 | > 50
23 | 8.40 | O=C(Nc1ccc(F)c(-c2nc3cc(-c4ccnc(Cl)c4)cnc3[nH]2)c1)N1CCCC1 | > 50 |  | > 50
24 | 8.40 | O=C(Nc1ccc(F)c(-c2nc3cc(-c4cccs4)cnc3[nH]2)c1)N1CCCC1 | 9 |  | 
25 | 6.70 | Cc1ccc(C(=O)Nc2ccc(F)c(-c3nc4ncccc4o3)c2)o1 |  | > 50 | 
26 | 5.42 | CNC(=O)Nc1ccc(F)c(-c2nc3ncccc3o2)c1 |  | > 50 | 
27 | 7.30 | O=C(Nc1ccc(F)c(-c2nc3cc(Cl)cnc3[nH]2)c1)N1CCCC1 | > 50 | 15 | > 50
28 | 6.92 | O=C(c1ccco1)N(C(=O)c1ccco1)c1ccc(F)c(-c2nc3ncccc3o2)c1 | > 50 | > 50 | > 50
29 | < 4.30 | O=C(Nc1ccc(-c2ccc(F)cc2)c(-c2nc3ncccc3o2)c1)c1ccco1 |  | > 50 | 
30 | < 5.00 | O=C(Nc1ccc(F)c(-c2nc3ncccc3o2)c1)c1cc2ccccc2o1 |  | > 50 | 
31 | 6.82 | O=C(Nc1ccc(F)c(-c2nc3ncccc3o2)c1)c1ccoc1 |  | > 50 | 
32 | 6.42 | N#Cc1cnc2nc(-c3cc(NC(=O)c4ccco4)ccc3F)oc2c1 |  | > 50 | 
33 | < 4.70 | O=C(Nc1ccc(Cl)c(-c2nc3ccccc3o2)c1)c1ccccc1 |  |  | 
34 | 5.15 | O=C(Nc1ccc(F)c(-c2nc3ncccc3o2)c1)c1cccnc1 |  | > 50 | 
35 | 8.52 | CC(=O)c1cccc(-c2cnc3[nH]c(-c4cc(NC(=O)N5CCCC5)ccc4F)nc3c2)c1 |  |  | 
36 | < 4.70 | O=C(Nc1ccc(F)c(-c2nc3cnccc3o2)c1)c1ccco1 |  |  | 
37 | 7.22 | COc1ncc(-c2cnc3[nH]c(-c4cc(NC(=O)N5CCCC5)ccc4F)nc3c2)cn1 | 3.9 |  | 9.8
38 | < 4.70 | Cc1ccccc1C(=O)Nc1ccc(Cl)c(-c2nc3ccccc3o2)c1 |  |  | 
39 | 6.05 | O=C(Nc1ccc(F)c(-c2nc3ncccc3o2)c1)c1cnccn1 |  | > 50 | 
40 | < 4.70 | Cn1cncc1C(=O)Nc1ccc(F)c(-c2nc3ncccc3o2)c1 |  | > 50 | 
41 | 6.64 | O=C(Nc1ccc(F)c(-c2nc3ncc(Br)cc3o2)c1)c1ccco1 |  | > 50 | 
42 | 6.30 | CC(=O)N(C(=O)c1ccco1)c1ccc(F)c(-c2nc3ncccc3o2)c1 |  |  | 

Row | pEC50 [1] | Structure (SMILES) | CC50 [2] [µM] | CC50 (L6) [µM] | CC50 (HepG2) [µM]
43 | 5.15 | O=C(Nc1ccc(Cl)c(-c2nc3ncccc3o2)c1)c1ccccc1 |  | > 50 | 
44 |  | COc1cc([C@@H]2c3cc4c(cc3[C@H](O)[C@H]3COC(=O)[C@H]23)OCO4)cc(OC)c1OC [PODOFILOX] |  | 0.014 | 
45 | < 5.00 | O=C(Nc1ccc(F)c(CNc2ccc(Cl)cn2)c1)c1ccco1 |  |  | 
46 | 5.00 | O=C(Nc1ccc(F)c(-c2nc3ccc(Cl)nc3[nH]2)c1)c1ccco1 |  |  | 
47 | 6.38 | O=C(Nc1ccc(F)c(-c2nc3ncc(-c4ccc(-c5ccccc5)cc4)cc3o2)c1)c1ccco1 |  | > 50 | 
48 | 6.00 | CC(C)NC(=O)Nc1ccc(Cl)c(-c2nc3ncccc3o2)c1 |  | > 50 | 
49 | < 4.70 | O=S(=O)(Nc1ccc(Cl)c(-c2nc3ncccc3o2)c1)c1ccccc1 |  | > 50 | 
50 | 6.70 | O=C(Nc1ccc(F)c(-c2nc3cccnc3[nH]2)c1)c1ccco1 |  |  | 
51 | < 4.30 | O=C(Nc1ccc(-c2ccc(F)c(F)c2)c(-c2nc3ncccc3o2)c1)c1ccco1 |  | > 50 | 
52 |  | CCN(CC)CCCC(C)Nc1c2ccc(Cl)cc2nc2ccc(OC)cc12 (centres undefined) [QUINACRINE] | 3.92 |  | 9.78
53 | 5.72 | O=C(Nc1ccc(Cl)c(-c2nc3ncccc3o2)c1)N1CCCCC1 |  |  | 
54 | 5.96 | Fc1ccc(N(Cc2ccccc2)Cc2ccccc2)cc1-c1nc2ncccc2o1 |  | > 50 | 
55 | 5.72 | O=C(Nc1ccc(F)c(-c2nc3ncccc3o2)c1)c1cnco1 |  | > 50 | 
56 | 8.30 | COc1ccccc1-c1cnc2[nH]c(-c3cc(NC(=O)N4CCCC4)ccc3F)nc2c1 | 13 |  | > 50
57 | 6.39 | Fc1ccc(NC(=S)c2ccco2)cc1-c1nc2ncccc2o1 |  | > 50 | 
58 | 6.40 | N#Cc1ccc(NC(=O)c2ccco2)cc1-c1nc2ncccc2o1 |  | > 50 | 
59 | < 4.70 | O=C(Nc1ccc(Cl)c(-c2nc3ccccc3o2)c1)c1ccco1 |  |  | 
60 | 7.05 | O=C(Nc1ccc(Cl)c(-c2nc3ncccc3o2)c1)N1CCCC1 | > 50 |  | > 50
61 | 5.82 | O=C(Nc1ccc(Cl)c(-c2nc3ncccc3o2)c1)c1cccs1 |  | > 50 | 
62 | 7.70 | O=C(Nc1ccc(F)c(-c2nc3cc(-c4cncc(N5CCCC5)c4)cnc3[nH]2)c1)N1CCCC1 | 8 |  | > 50
63 | 7.40 | O=C(Nc1ccc(F)c(-c2nc3cc(-c4cnc(Cl)nc4)cnc3[nH]2)c1)N1CCCC1 |  | 14.3 | 

Row | pEC50 [1] | Structure (SMILES) | CC50 [2] [µM] | CC50 (L6) [µM] | CC50 (HepG2) [µM]
64 | < 4.70 | O=C(Nc1ccc(Cl)c(C(=O)N2CCNCC2)c1)c1ccco1 |  |  | 
65 | 7.52 | O=C(Nc1ccc(F)c(-c2nc3cc(-c4cncnc4)cnc3[nH]2)c1)N1CCCC1 | 12 |  | > 50
66 | 8.30 | O=C(Nc1ccc(F)c(-c2nc3cc(-c4cncc(Cl)c4)cnc3[nH]2)c1)N1CCCC1 | 38 |  | > 50
67 | 6.77 | COc1ccc(-c2cnc3nc(-c4cc(NC(=O)c5ccco5)ccc4F)oc3c2)cc1 |  |  | 
68 | 6.37 | Cc1ccc(NC(=O)c2ccco2)cc1-c1nc2ncccc2o1 |  | > 50 | 
69 | < 4.70 | Fc1ccc(NCc2ccccc2)cc1-c1nc2ncccc2o1 |  |  | 
70 | 7.52 | O=C(Nc1ccc(F)c(-c2nc3cc(-c4cccc(OC(F)(F)F)c4)cnc3[nH]2)c1)N1CCCC1 | 11 |  | > 50
71 | 6.92 | O=C(Nc1ccc(F)c(-c2nc3c(Cl)ccnc3[nH]2)c1)c1ccco1 |  |  | 
72 | < 5.00 | COc1ccc(NC(=O)c2ccco2)cc1-c1nc2ncccc2o1 |  | > 50 | 
73 | < 4.70 | O=C(Nc1ccc(Cl)c(-c2nc3ccccc3o2)c1)c1cccc(F)c1 |  |  | 
74 | 8.70 | O=C(Nc1ccc(F)c(-c2nc3cc(-c4ccsc4)cnc3[nH]2)c1)N1CCCC1 | 6 |  | > 50
75 | 7.00 | Cc1ccoc1C(=O)Nc1ccc(F)c(-c2nc3ncccc3o2)c1 |  | > 50 | 
76 | 8.00 | Cc1cncc(-c2cnc3[nH]c(-c4cc(NC(=O)N5CCCC5)ccc4F)nc3c2)c1 | > 50 |  | > 50
77 | 8.30 | O=C(Nc1ccc(F)c(-c2nc3cc(-c4ccccc4Cl)cnc3[nH]2)c1)N1CCCC1 |  |  | 
78 | < 4.70 | Nc1ccc(Cl)c(-c2nc3ncccc3o2)c1 |  |  | 
79 | 8.70 | O=C(Nc1ccc(F)c(-c2nc3cc(-c4cccc(Cl)c4)cnc3[nH]2)c1)N1CCCC1 | 2.8 |  | > 50
80 | 5.96 | Cn1cccc1C(=O)Nc1ccc(F)c(-c2nc3ncccc3o2)c1 |  | > 50 | 
81 | 6.40 | CN(C)C(=O)Nc1ccc(Cl)c(-c2nc3ncccc3o2)c1 |  | > 50 | 
82 | 8.00 | Nc1cccc(-c2cnc3[nH]c(-c4cc(NC(=O)N5CCCC5)ccc4F)nc3c2)c1 | 5 |  | 40
83 | 8.30 | COc1ccc(-c2cnc3[nH]c(-c4cc(NC(=O)N5CCCC5)ccc4F)nc3c2)cn1 | > 50 |  | > 50
84 | < 4.70 | Cc1cccc(C(=O)Nc2ccc(Cl)c(-c3nc4ccccc4o3)c2)c1 |  |  | 
